Assay results reported in ChEMBL document CHEMBL1129448, “Neurosteroid analogues. 4. The effect of methyl substitution at the C-5 and C-10 positions of neurosteroids on electrophysiological activity at GABAA receptors” (1996).

Columns and labels:
[1] = organism: Rattus norvegicus; assay: Compound was evaluated at 10 uM for its ability to initiate (gate) a current in the absence of GABA in cultured postnatal rat hippocampal neurons; type: functional; design: unit not given here
Summary of the method: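 Whole-cell voltage clamp of cultured postnatal rat hippocampal neurons at -60 mV. Compound at 10 µM was applied without GABA by pressure ejection (500 ms, 10-20 psi) from a pipet within 5 µm. CsCl-based pipet solution, pH 7.3. DMSO final <0.2%. Peak directly gated current is expressed relative to the same cell's response to 2 µM GABA alone. Mean ± SEM, N cells.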

[2] = organism: Rattus norvegicus; assay: Compound was evaluated at 10 uM GABA-mediated current in cultured postnatal rat hippocampal neurons; type: functional
Summary of the method: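 Whole-cell voltage clamp of cultured postnatal rat hippocampal neurons held at -60 mV. Compound at 10 µM was co-applied with 2 µM GABA by pressure ejection (500 ms jet, 10-20 psi) from a pipet within 5 µm of the cell. Pipet solution was CsCl-based, pH 7.3. DMSO final <0.2%. Current is given as % of 2 µM GABA alone (100% = no change). Mean ± SEM, N cells.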

| Compound | Gated current [1] | Potentation [2] |
| --- | --- | --- |
| CC(=O)[C@H]1CC[C@H]2[C@@H]3CC[C@@H]4C[C@H](O)CC[C@@H]4[C@H]3CC[C@]12C | 110 | 754 |
| C[C@]12CC[C@@H](O)C[C@H]1CC[C@@H]1[C@@H]2CC[C@]2(C)[C@@H](C#N)CC[C@@H]12 | 68 | 1297 |
| CC(=O)[C@H]1CC[C@H]2[C@@H]3CC[C@@H]4C[C@H](O)CC[C@]4(C)[C@H]3CC[C@]12C [ELTANOLONE] | 49 | 1023 |
| C[C@]12CC[C@H]3[C@@H](CC[C@@H]4C[C@H](O)CC[C@@H]43)[C@@H]1CC[C@@H]2C#N | 41 | 1823 |
| CC(=O)[C@H]1CC[C@H]2[C@@H]3CC[C@H]4C[C@H](O)CC[C@]4(C)[C@H]3CC[C@]12C [BREXANOLONE] | 26 | 1111 |
| CC(=O)[C@H]1CC[C@H]2[C@@H]3CCC4(C)C[C@H](O)CC[C@]4(C)[C@H]3CC[C@]12C (stereo partly drawn) | 3 | 294 |
| CC(=O)[C@H]1CC[C@H]2[C@@H]3CC[C@]4(C)C[C@H](O)CC[C@]4(C)[C@H]3CC[C@]12C | 24 | 498 |
| CC12CC[C@@H]3[C@H](CC[C@]4(C)[C@@H](C#N)CC[C@@H]34)[C@H]1CC[C@@H](O)C2 (stereo partly drawn) | 0 | 92 |
| CC(=O)[C@H]1CC[C@H]2[C@@H]3CCC4C[C@H](O)CC[C@@H]4[C@H]3CC[C@]12C (stereo partly drawn) | 46 | 926 |
| C[C@]12CC[C@@H]3[C@H](CC[C@]4(C)[C@@H](C#N)CC[C@@H]34)[C@H]1CC[C@@H](O)C2 | 28 | 452 |
| CC(=O)[C@H]1CC[C@H]2[C@@H]3CCC4(C)C[C@H](O)CC[C@@H]4[C@H]3CC[C@]12C (stereo partly drawn) | 0 | 110 |
| C[C@]12CC[C@H]3[C@@H](CCC4C[C@H](O)CC[C@@H]43)[C@@H]1CC[C@@H]2C#N (stereo partly drawn) | 42 | 1721 |
| C[C@]12CC[C@@H](O)C[C@@H]1CC[C@@H]1[C@@H]2CC[C@]2(C)[C@@H](C#N)CC[C@@H]12 | 32 | 1829 |
| CC(=O)[C@H]1CC[C@H]2[C@@H]3CC[C@]4(C)C[C@H](O)CC[C@@H]4[C@H]3CC[C@]12C | 12 | 652 |
